Test results taken from ChEMBL document CHEMBL1152825, “Pseudomonas aeruginosa may accumulate drug resistance mechanisms without losing its ability to cause bloodstream infections” (2007).
Converted amounts (≈) assume the structure as drawn.

What was measured:
Pseudomonas aeruginosa [1] = assay: Antibacterial activity against beta-lactams resistant Pseudomonas aeruginosa isolate expressing AmpC, MexAB-OprM pump by macrodilution technique; format: functional
Outline: (§1)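 Bloodstream P. aeruginosa isolates from patients in six French teaching hospitals (1999–2004). MICs by agar macrodilution on Mueller-Hinton agar with calibrated divalent cations. Isolates were graded susceptible, intermediate or resistant by CLSI breakpoints. Resistance was defined as a ≥fourfold MIC rise over reference strain PAO1. Resistance mechanisms were assigned by RT-PCR (PAO1-derived overexpressing mutants as controls) and gene complementation.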

Pseudomonas aeruginosa [2] = assay: Antibacterial activity against beta-lactams resistant Pseudomonas aeruginosa isolate expressing AmpC by macrodilution technique; format: functional
Outline: as §1, with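 “MICs” for “Bloodstream P. aeruginosa isolates from patients in six French teaching hospitals (1999–2004). MICs”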

Pseudomonas aeruginosa [3] = assay: Antibacterial activity against beta-lactams resistant Pseudomonas aeruginosa isolate expressing MexAB-OprM pump, MexXY-OprM pump by macrodilution technique; format: functional
Outline: as §1, with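 “MICs” for “Bloodstream P. aeruginosa isolates from patients in six French teaching hospitals (1999–2004). MICs”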

Pseudomonas aeruginosa [4] = assay: Antibacterial activity against beta-lactams resistant Pseudomonas aeruginosa isolate expressing MexAB-OprM pump by macrodilution technique; format: functional
Outline: as §1, with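 “MICs” for “Bloodstream P. aeruginosa isolates from patients in six French teaching hospitals (1999–2004). MICs”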

Pseudomonas aeruginosa [5] = assay: Antibacterial activity against beta-lactams resistant Pseudomonas aeruginosa isolate expressing AmpC, MexAB-OprM pump, MexXY-OprM pump by macrodilution technique; format: functional
Outline: as §1, with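 “MICs” for “Bloodstream P. aeruginosa isolates from patients in six French teaching hospitals (1999–2004). MICs”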

Pseudomonas aeruginosa [6] = assay: Antibacterial activity against beta-lactams resistant Pseudomonas aeruginosa isolate expressing OXA2 by macrodilution technique; format: functional
Outline: as §1, with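 “MICs” for “Bloodstream P. aeruginosa isolates from patients in six French teaching hospitals (1999–2004). MICs”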

Pseudomonas aeruginosa [7] = assay: Antibacterial activity against aminoglycoside-resistant Pseudomonas aeruginosa isolate expressing MexXY-OprM pump, AAC(6')-1, AAC(3')-1 by macrodilution technique; format: functional; outline: as §1
Pseudomonas aeruginosa [8] = assay: Antibacterial activity against aminoglycoside-resistant Pseudomonas aeruginosa isolate expressing MexXY-OprM pump, AAC(6')-1 by macrodilution technique; format: functional; outline: as §1
Pseudomonas aeruginosa [9] = assay: Antibacterial activity against aminoglycoside-resistant Pseudomonas aeruginosa isolate expressing AAC(6')-1 by macrodilution technique; format: functional; outline: as §1
Pseudomonas aeruginosa [10] = assay: Antibacterial activity against aminoglycoside-resistant Pseudomonas aeruginosa isolate expressing MexXY-OprM pump, ANT(2'')-1 by macrodilution technique; format: functional; outline: as §1
Pseudomonas aeruginosa [11] = assay: Antibacterial activity against aminoglycoside-resistant Pseudomonas aeruginosa isolate expressing MexXY-OprM pump, AAC(6')-1, ANT(2'')-1 by macrodilution technique; format: functional; outline: as §1
Pseudomonas aeruginosa [12] = assay: Antibacterial activity against aminoglycoside-resistant Pseudomonas aeruginosa isolate expressing MexXY-OprM pump, AAC(3')-1 by macrodilution technique; format: functional; outline: as §1
Pseudomonas aeruginosa [13] = assay: Antibacterial activity against Pseudomonas aeruginosa clinical isolates assessed as resistant rate by macrodilution technique; format: functional
Pseudomonas aeruginosa [14] = assay: Antibacterial activity against MexXY-OprM pump-independent aminoglycoside-resistant Pseudomonas aeruginosa isolate by macrodilution technique; format: functional; outline: as §1
Pseudomonas aeruginosa [15] = assay: Antibacterial activity against Pseudomonas aeruginosa clinical isolates assessed as susceptible rate by macrodilution technique; format: functional
Pseudomonas aeruginosa [16] = assay: Antibacterial activity against aminoglycoside-resistant Pseudomonas aeruginosa isolate expressing ANT(2'')-1 by macrodilution technique; format: functional; outline: as §1
Pseudomonas aeruginosa [17] = assay: Antibacterial activity against aminoglycoside-resistant Pseudomonas aeruginosa isolate expressing MexXY-OprM pump by macrodilution technique; format: functional; outline: as §1
Pseudomonas aeruginosa [18] = assay: Antibacterial activity against Pseudomonas aeruginosa clinical isolate by macrodilution technique; format: functional
Pseudomonas aeruginosa [19] = assay: Antibacterial activity against wild type Pseudomonas aeruginosa isolate by macrodilution technique; format: functional
Outline: as §1, with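 “MICs” for “Bloodstream P. aeruginosa isolates from patients in six French teaching hospitals (1999–2004). MICs”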

Pseudomonas aeruginosa [20] = assay: Antibacterial activity against aminoglycoside-resistant Pseudomonas aeruginosa isolate expressing AAC(6')-1, ANT(2'')-1 by macrodilution technique; format: functional; outline: as §1
Pseudomonas aeruginosa [21] = assay: Antibacterial activity against wild type Pseudomonas aeruginosa PAO1 by macrodilution technique; format: functional
Outline: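 Wild-type reference strain PAO1. MIC by agar macrodilution on Mueller-Hinton agar with calibrated divalent cations. It served as the baseline for defining a ≥fourfold MIC increase in clinical isolates, and as the expression reference in RT-PCR.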

Pseudomonas aeruginosa [22] = assay: Antibacterial activity against beta-lactams resistant Pseudomonas aeruginosa isolate expressing MexXY-OprM pump, TEM-2 by macrodilution technique; format: functional
Outline: as §1, with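 “MICs” for “Bloodstream P. aeruginosa isolates from patients in six French teaching hospitals (1999–2004). MICs”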

Pseudomonas aeruginosa [23] = assay: Antibacterial activity against beta-lactams resistant OprD-deficient Pseudomonas aeruginosa isolate by macrodilution technique; format: functional
Outline: as §1, with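 “MICs” for “Bloodstream P. aeruginosa isolates from patients in six French teaching hospitals (1999–2004). MICs”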

Pseudomonas aeruginosa [24] = assay: Antibacterial activity against beta-lactams resistant Pseudomonas aeruginosa isolate expressing AmpC, PSE-1, MexXY-OprM pump by macrodilution technique; format: functional
Outline: as §1, with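 “MICs” for “Bloodstream P. aeruginosa isolates from patients in six French teaching hospitals (1999–2004). MICs”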

Pseudomonas aeruginosa [25] = assay: Antibacterial activity against beta-lactams resistant Pseudomonas aeruginosa isolate expressing PSE-1, MexXY-OprM pump by macrodilution technique; format: functional
Outline: as §1, with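 “MICs” for “Bloodstream P. aeruginosa isolates from patients in six French teaching hospitals (1999–2004). MICs”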

Pseudomonas aeruginosa [26] = assay: Antibacterial activity against beta-lactams resistant Pseudomonas aeruginosa isolate expressing PSE-1 by macrodilution technique; format: functional
Outline: as §1, with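 “MICs” for “Bloodstream P. aeruginosa isolates from patients in six French teaching hospitals (1999–2004). MICs”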

Pseudomonas aeruginosa [27] = assay: Antibacterial activity against beta-lactams resistant Pseudomonas aeruginosa isolate expressing AmpC, MexXY-OprM pump, TEM-2 by macrodilution technique; format: functional
Outline: as §1, with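 “MICs” for “Bloodstream P. aeruginosa isolates from patients in six French teaching hospitals (1999–2004). MICs”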

Pseudomonas aeruginosa [28] = assay: Antibacterial activity against beta-lactams resistant Pseudomonas aeruginosa isolate expressing AmpC, MexXY-OprM pump by macrodilution technique; format: functional
Outline: as §1, with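 “MICs” for “Bloodstream P. aeruginosa isolates from patients in six French teaching hospitals (1999–2004). MICs”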

Pseudomonas aeruginosa [29] = assay: Antibacterial activity against beta-lactams resistant Pseudomonas aeruginosa isolate expressing MexXY-OprM pump by macrodilution technique; format: functional
Outline: as §1, with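 “MICs” for “Bloodstream P. aeruginosa isolates from patients in six French teaching hospitals (1999–2004). MICs”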

Pseudomonas aeruginosa [30] = assay: Antibacterial activity against fluoroquinolone-resistant Pseudomonas aeruginosa isolate with GyrA mutant by macrodilution technique

Compound	MIC (Pseudomonas aeruginosa [1]) [µg/mL]	MIC (Pseudomonas aeruginosa [2]) [µg/mL]	MIC (Pseudomonas aeruginosa [3]) [µg/mL]	MIC (Pseudomonas aeruginosa [4]) [µg/mL]	MIC (Pseudomonas aeruginosa [7]) [µg/mL]	MIC (Pseudomonas aeruginosa [8]) [µg/mL]	MIC (Pseudomonas aeruginosa [9]) [µg/mL]	MIC (Pseudomonas aeruginosa [10]) [µg/mL]	MIC (Pseudomonas aeruginosa [11]) [µg/mL]	MIC (Pseudomonas aeruginosa [12]) [µg/mL]	Activity (Pseudomonas aeruginosa [13]) [%]	MIC (Pseudomonas aeruginosa [14]) [µg/mL]	Activity (Pseudomonas aeruginosa [15]) [%]	MIC (Pseudomonas aeruginosa [16]) [µg/mL]	MIC (Pseudomonas aeruginosa [17]) [µg/mL]	MIC50 (Pseudomonas aeruginosa [18]) [µg/mL]	MIC90 (Pseudomonas aeruginosa [18]) [µg/mL]	MIC (Pseudomonas aeruginosa [19]) [µg/mL]	MIC (Pseudomonas aeruginosa [20]) [µg/mL]	MIC (Pseudomonas aeruginosa [21]) [µg/mL]	also measured
CO/N=C(\C(=O)N[C@@H]1C(=O)N2C(C(=O)[O-])=C(C[N+]3(C)CCCC3)CS[C@H]12)c1csc(N)n1	8 (≈ 16.6 µM)	8 (≈ 16.6 µM)	8 (≈ 16.6 µM)	8 (≈ 16.6 µM)	–	–	–	–	–	–	–	–	–	–	–	–	–	–	–	–	MIC (Pseudomonas aeruginosa [5]): 8 µg/mL (≈ 16.6 µM); MIC (Pseudomonas aeruginosa [6]): 2 µg/mL (≈ 4.16 µM)
NCC[C@H](O)C(=O)N[C@@H]1C[C@H](N)[C@@H](O[C@H]2O[C@H](CN)[C@@H](O)[C@H](O)[C@H]2O)[C@H](O)[C@H]1O[C@H]1O[C@H](CO)[C@@H](O)[C@H](N)[C@H]1O [AMIKACIN]	–	–	–	–	128 (≈ 219 µM)	32 (≈ 54.6 µM)	16 (≈ 27.3 µM)	8 (≈ 13.7 µM)	16 (≈ 27.3 µM)	8 (≈ 13.7 µM)	1.7	8 (≈ 13.7 µM)	93.3	4 (≈ 6.83 µM)	8 (≈ 13.7 µM)	4 (≈ 6.83 µM)	16 (≈ 27.3 µM)	4 (≈ 6.83 µM)	16 (≈ 27.3 µM)	4 (≈ 6.83 µM)	–
C[C@H]1[C@H](NC(=O)/C(=N\OC(C)(C)C(=O)O)c2csc(N)n2)C(=O)N1S(=O)(=O)O [AZTREONAM]	8 (≈ 18.4 µM)	–	–	–	–	–	–	–	–	–	–	–	–	–	–	–	–	–	–	–	MIC (Pseudomonas aeruginosa [22]): 8 µg/mL (≈ 18.4 µM)
CC(C)(O/N=C(\C(=O)N[C@@H]1C(=O)N2C(C(=O)[O-])=C(C[n+]3ccccc3)CS[C@H]12)c1csc(N)n1)C(=O)O [CEFTAZIDIME]	4 (≈ 7.32 µM)	16 (≈ 29.3 µM)	2 (≈ 3.66 µM)	4 (≈ 7.32 µM)	–	–	–	–	–	–	3.3	–	90	–	–	2 (≈ 3.66 µM)	8 (≈ 14.6 µM)	–	–	1 (≈ 1.83 µM)	MIC (Pseudomonas aeruginosa [23]): 2 µg/mL (≈ 3.66 µM); MIC (Pseudomonas aeruginosa [24]): 8 µg/mL (≈ 14.6 µM); MIC (Pseudomonas aeruginosa [25]): 2 µg/mL (≈ 3.66 µM); MIC (Pseudomonas aeruginosa [26]): 2 µg/mL (≈ 3.66 µM); MIC (Pseudomonas aeruginosa [27]): 32 µg/mL (≈ 58.5 µM); MIC (Pseudomonas aeruginosa [28]): 8 µg/mL (≈ 14.6 µM); MIC (Pseudomonas aeruginosa [5]): 16 µg/mL (≈ 29.3 µM); MIC (Pseudomonas aeruginosa [22]): 8 µg/mL (≈ 14.6 µM); MIC (Pseudomonas aeruginosa [6]): 2 µg/mL (≈ 3.66 µM); MIC (Pseudomonas aeruginosa [29]): 2 µg/mL (≈ 3.66 µM)
O=C(O)c1cn(C2CC2)c2cc(N3CCNCC3)c(F)cc2c1=O [CIPROFLOXACIN]	–	–	–	–	–	–	–	–	–	–	–	–	–	–	–	–	–	–	–	–	MIC (Pseudomonas aeruginosa [30]): 16 µg/mL (≈ 48.3 µM)
C[C@@H](O)[C@H]1C(=O)N2C(C(=O)O)=C(SCCNC=N)C[C@H]12 [IMIPENEM ANHYDROUS]	–	8 (≈ 26.7 µM)	–	4 (≈ 13.4 µM)	–	–	–	–	–	–	10.8	–	82.5	–	–	2 (≈ 6.68 µM)	16 (≈ 53.4 µM)	–	–	1 (≈ 3.34 µM)	MIC (Pseudomonas aeruginosa [23]): 8 µg/mL (≈ 26.7 µM); MIC (Pseudomonas aeruginosa [25]): 64 µg/mL (≈ 214 µM); MIC (Pseudomonas aeruginosa [28]): 16 µg/mL (≈ 53.4 µM); MIC (Pseudomonas aeruginosa [29]): 8 µg/mL (≈ 26.7 µM)
CCN[C@@H]1C[C@H](N)[C@@H](O[C@H]2OC(CN)=CC[C@H]2N)[C@H](O)[C@H]1O[C@H]1OC[C@](C)(O)[C@H](NC)[C@H]1O [NETILMICIN]	–	–	–	–	> 128	> 128	> 128	16 (≈ 33.6 µM)	> 128	16 (≈ 33.6 µM)	15	16 (≈ 33.6 µM)	56.7	8 (≈ 16.8 µM)	16 (≈ 33.6 µM)	8 (≈ 16.8 µM)	32 (≈ 67.3 µM)	4 (≈ 8.41 µM)	> 128	4 (≈ 8.41 µM)	–
CC1(C)S[C@@H]2[C@H](NC(=O)[C@H](C(=O)O)c3ccsc3)C(=O)N2[C@H]1C(=O)O [TICARCILLIN]	128 (≈ 333 µM)	64 (≈ 166 µM)	128 (≈ 333 µM)	128 (≈ 333 µM)	–	–	–	–	–	–	10.8	–	77.5	–	–	32 (≈ 83.2 µM)	256 (≈ 666 µM)	16 (≈ 41.6 µM)	–	16 (≈ 41.6 µM)	MIC (Pseudomonas aeruginosa [23]): 16 µg/mL (≈ 41.6 µM); MIC (Pseudomonas aeruginosa [24]): > 256 µg/mL; MIC (Pseudomonas aeruginosa [25]): > 256 µg/mL; MIC (Pseudomonas aeruginosa [26]): > 256 µg/mL; MIC (Pseudomonas aeruginosa [27]): > 256 µg/mL; MIC (Pseudomonas aeruginosa [28]): 128 µg/mL (≈ 333 µM); MIC (Pseudomonas aeruginosa [5]): 128 µg/mL (≈ 333 µM); MIC (Pseudomonas aeruginosa [22]): > 256 µg/mL; MIC (Pseudomonas aeruginosa [6]): 128 µg/mL (≈ 333 µM); MIC (Pseudomonas aeruginosa [29]): 16 µg/mL (≈ 41.6 µM)
NC[C@H]1O[C@H](O[C@H]2[C@H](O)[C@@H](O[C@H]3O[C@H](CO)[C@@H](O)[C@H](N)[C@H]3O)[C@H](N)C[C@@H]2N)[C@H](N)C[C@@H]1O [TOBRAMYCIN]	–	–	–	–	> 64	> 64	32 (≈ 68.4 µM)	> 64	64 (≈ 137 µM)	2 (≈ 4.28 µM)	21.7	2 (≈ 4.28 µM)	77.5	16 (≈ 34.2 µM)	2 (≈ 4.28 µM)	1 (≈ 2.14 µM)	> 64	1 (≈ 2.14 µM)	64 (≈ 137 µM)	0.5 (≈ 1.07 µM)	–
GENTAMICIN	–	–	–	–	128	128	128	128	128	128	25	8	53.3	> 128	8	4	128	4	128	2	–
